Assay results from the EternaBench riboswitch data.

System: MS2 coat protein
Assay: apparent Kd, MS2 coat protein; higher = weaker binding; RNA-MaP array; FMN 200 µM where present
Procedure, shortened: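 Binding was read on Illumina sequencing-chip clusters where stalled E. coli RNA polymerase had transcribed each design. A titration of SNAP-549-labelled MS2 coat protein began at 0.7 or 1.5 nM and doubled to 3 µM, once without ligand and once with constant ligand, in 100 mM Tris-HCl pH 7.5, 80 mM KCl, 4 mM MgCl2, BSA, DTT, yeast tRNA and Tween-20. The apparent Kd is the median of filtered per-cluster binding-curve fits, based on green signal normalised to red-channel RNA signal and control-cluster median Fmax.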

[1] = designed as: OFF switch for flavin mononucleotide, no ligand
[2] = ligand present: flavin mononucleotide, designed as: OFF switch for flavin mononucleotide
[3] = designed as: ON switch for flavin mononucleotide, no ligand
[4] = ligand present: flavin mononucleotide, designed as: ON switch for flavin mononucleotide

| Sequence | apparent Kd [1] | apparent Kd [2] | apparent Kd [3] | apparent Kd [4] |
| --- | --- | --- | --- | --- |
| UUUGGGCCCUCAUCCCUCGACACAUGAGGAUCACCCAUGUGCAGAAGGUGGAGACCCGAGGUCGCCAAGGAUAUGCAAUGGGAC | 15.8 nM | 10.2 nM | – | – |
| UGGGUUACAGGAUAUACAUGAGGAUCACCCAUGUCAUGUUUCGUGGCGGAUAGCUCGAGUAGAAGGGUGCAUCC | 50 nM | 60.4 nM | – | – |
| ACAGAUGCUGACAUGAGGAUCACCCAUGUUAGAUUGUUAUGUCAGGAUAUUAUCUGGCAACCAGAUGAGAAGGGACCAUCUGUG | – | – | 16.5 nM | 7.33 nM |
| GAGAAGUCAGGAUAUCCAUGGCGGCACUUGCGUGGUGGCGUGGAGAAGGGACAUGAGGAUCACCCAUGUAAAGC | 54 nM | 34.9 nM | – | – |
| CAGGUAGACUGAGGAUAUACACAAAACAGCUAGUCUAUCUAGCUGAUCACAUGAGGAUCACCCAUGUAGAAGGCAGUCUGCCUG | 19.2 nM | 55.2 nM | – | – |
| AAUACACUCUAGGAUAUUCAUGCCAGCAGUAUCGAAGAAGGAGAGACAUGAGGAUCACCCAUGUGGAAGCUCCU | 13.1 nM | 16.4 nM | – | – |
| GAAAUGAUGAUAGGAUAUCCACAGACAUGAGGAUCACCCAUGUUUAUGGGACGAAUCCUUGUGCAGGAGAAGGAUCGUCACUAU | 64.7 nM | 39.5 nM | – | – |
| CGUGACGACAUAGGAUAUUGAUACAUGAGGAUCACCCAUGUCACCCAUUUAUCUCAAAUUGUUGACAAGAAGGAUGUGGUCACG | – | – | 16.7 nM | 10.8 nM |
| AAUGAUUGAUUCCACUUAUACAUGAGGAUCACCCAUGUUAUCGAGGAUAUGCAUUAGAGUGUUUAGCAGAAGGCGAUGUAAUUG | 7.82 nM | 25 nM | – | – |
| GGACGUGUCGUUUACAUGAGGAUCACCCAUGUCGAUGGACAUGAGGAUAUGGAUCCGAAUCGGAUCCAGAAGGCAUGCACGUCC | – | – | 85.3 nM | 18.9 nM |
| AUAAGCUCGUCAGGAUAUGCGACACUGUGUCAGCAGUGUGGUAUGAUCACAUGAGGAUCACCCAUGUAGAAGGGACGAGCUUAU | 6.34 nM | 14.3 nM | – | – |
| AGAUGUACAGCGAUAUGAUCGAGAGAUCAUGUCGCUGAAUUUAGAAGGACAUGAGGAUCACCCAUGUAGGAUAUGGGUGUAAUA | – | – | 80.8 nM | 72.8 nM |
| GUCCUACAUGAGGAUCACCCAUGUGAGGAUAUGGAUUCGCUGGCCGUAGCCAGUGGAUCCAGAAGGCGCAUGAU | 26.9 nM | 82.8 nM | – | – |
| GUUAAACAUGAGGAUCACCCAUGUCAAUGUAGUCGAGGAUAUGGGCAGCUAUGAGGCGUACUAGAAGGCGAAGAGU | – | – | 361 nM | 178 nM |
| AAAAAACAUGAGGAUCACCCAUGUGAGGAUAUUGGUAUUCAGGGUAUAAUCUCAAUAGCGAGAAGGCGCAUAAA | 43.6 nM | 44.3 nM | – | – |
| AUAUAUUAGUUAGGAUAUCUGUAAUUUAUUGAAACAUGAGGAUCACCCAUGUUCAUAAAUUUAUAGGAGAAGGGAUAGAUAUAU | – | – | 5.17 nM | 5.03 nM |
| AUCAGCUCGUCAGGAUAUACAUCACUGCUUCGGCAGUGUAUUAAGAUCACAUGAGGAUCACCCAUGUAGAAGGGACGAGCUGAU | 31.7 nM | 310 nM | – | – |
| GUCACGAAUGUAGGAUAUCGAGUGGAAUACACUCGAGAAGGACAUGAGGAUCACCCAUGUACUAUGAAAGAUAAUAAACGUGAC | 14.9 nM | 19.5 nM | – | – |
| CACUGCAAUGUAGGAUAUCGACUGGAAUACAGUCGAGAAGGACAUGAGGAUCACCCAUGUACUAAUAGUGAUAAUAAAGCAGUG | 14.6 nM | 54.1 nM | – | – |
| AUCCGACAUGAGGAUCACCCAUGUCAGGAUAUGGACUGACACCGAAAGAGUGGAGGAACCAGAAGGGACUGGGC | 27.7 nM | 46.5 nM | – | – |
| AGAAAACAUGAGGAUCACCCAUGUGAGGAUAUCGAUGUCCAAAAAAAAGUGCGGGACUCGAGAAGGCACUUGGA | 28.6 nM | 37.6 nM | – | – |

| Sequence | apparent Kd [1] | apparent Kd [2] | apparent Kd [3] | apparent Kd [4] |
| --- | --- | --- | --- | --- |
| GUGUAGUCAGGAUAUACAUAGGAAGAGAAGAGAAGAUAAGCACAUGAGGAUCACCCAUGUAGAAGGGACAGUGU | 65.1 nM | 70.7 nM | – | – |
| CUCCGGCGUGUAGGAUAUGGAUCCGAUUAGGAUCCAGAAGGACAUGAGGAUCACCCAUGUACAUGUAAACAGUCAUCACCGGAC | 8.66 nM | 67.6 nM | – | – |
| ACGCAACAUGAGGAUCACCCAUGUGAGGAUAUGUAAAUAGUAAACAAAUAGGAAAUGAACAGAAGGCACACCGG | 33.8 nM | 46 nM | – | – |
| AGAUGGCGAGGAUAUACAUGAGGAUCACCCAUGUGAGAGAAUAAAGUGAGGAAGAAAAGUAGAAGGCGCUGUCA | 59.4 nM | 264 nM | – | – |
| AUAAAACAUGAGGAUCACCCAUGUCAACAAAGUCGAGGAUAUGGGCAAAUAAAAUAAGAACCAGAAGGCGAAUAAC | – | – | 371 nM | 34.7 nM |
| UCGUGUCAUGUAGGAUAUGACACAGGAAACUGGUCAGAAGGACAUGAGGAUCACCCAUGUAAAAUGUUCAAGAAUAACGCAUGC | 78.8 nM | 161 nM | – | – |
| GUACUGUAGUGAGGAUAUACGAGUUCGAUAGAACGGCGAUCCAAUUAUACAUGAGGAUCACCCAUGUAGAAGGCACUUCAGUAC | 8.88 nM | 50 nM | – | – |
| GAGUGACAUGAGGAUCACCCAUGUGAGGAUAUCGGACGGACCAAAUUAACAACACCCGCGAGAAGGCACAUCGG | 163 nM | 123 nM | – | – |
| GAUAUGAUGUGAGGAUAUGCUGAGGAUACUUCAGCAGAAGGCACAUGAGGAUCACCCAUGUACACUUAUCAUAAAUACCAUAUC | 12.7 nM | 19 nM | – | – |
| GCUGCAUAGGCAGGAUAUGCAAGAAUUGAAAUAAAAUAUAAUAAAUGAACAUGAGGAUCACCCAUGUAGAAGGGCCUGUGCAGU | 20.8 nM | 21.4 nM | – | – |
| CCAUAAAAGAUCCAAAAUUACAACAUGAGGAUCACCCAUGUGCAGGAUAUCGUGCCAGUGAUGUACGAGAAGGGCAGACACUGC | 356 nM | 400 nM | – | – |
| UUAUGUUUUGUAGGAUAUCAUUAGAUUUGUAUUUUAAUUGUAAUUUAGAUAUGAGAAGGACAUUUACAUGAGGAUCACCCAUGU | 14.7 nM | 10.7 nM | – | – |
| GGACGGUUAGUGAGGAUAUGCUCUACCUCGGUAGAGCAGAAGGCACAUGAGGAUCACCCAUGUGAAAACUGUUC | 16.6 nM | 21.2 nM | – | – |
| CCUACGUGAGGAUAUGCAACUAACACGUUAGACAAAUAGUUGCAGAAGGCACAUGAGGAUCACCCAUGUGAACC | 29.8 nM | 34.9 nM | – | – |
| GCCAUCACGUGAGGAUAUGCUCCCGUUUCGGGAGCAGAAGGCAUGUCAUAAGACAUGAGGAUCACCCAUGUAGAUAAGAUGGCA | – | – | 236 nM | 12.4 nM |
| UGCCGCAACAACACGGCAUCACAUGAGGAUCACCCAUGUUCACAGGAUAUGCGAUAGCCAACGAAGCAGAAGGGUGAUUACUUA | – | – | 31.9 nM | 215 nM |
| AGAAUAAACCAGAAGGCCGAGAUACAUGAGGAUCACCCAUGUAUACUUUGGAGGAUAUGGAUGAUUCAAGUGCGUUUCGUAGCA | – | – | 3.98 nM | 3.36 nM |
| UCUCUUCUGUAGAAGGCCCAACUUGUGAAGAUAACGAUACUAUAGAAGUAGGGAGGAUAUACAUGAGGAUCACCCAUGUAGGAA | 8.09 nM | 15.8 nM | – | – |
| AACAUGGCAGAGGAUAUAGGACGCUGGCAUAAACUAGAAGGCUGCACAUGAGGAUCACCCAUGUGUUCCUAAAC | 21.7 nM | 39.4 nM | – | – |
| UCCUCACAUGAGGAUCACCCAUGUCAGGAUAUCUCACAGCUAAAGAAUAAAGGCUGCAAGAGAAGGGACACAAU | 21.6 nM | 48.1 nM | – | – |
| GCCGGAGAAGGAUAUACAUGAGGAUCACCCAUGUUCUUGGGCGAAAUAAAUUCCUAGAGUAGAAGGUCUAGGCA | 18.7 nM | 41.5 nM | – | – |
